An excerpt weighted towards active compounds, which were near 1.6% of everything screened.
PG9 Ab binder: small molecules binding HIV-1 gp120 antibody PG9; TR-FRET gp120-PG9 antibody binding; inhibition, % at 6.7 µM; actives 0.43% (n = 360,000); in the data active = inhibition above about 8.5%
VLA-4 inh: inhibition in a human VLA-4 binding assay | VLA-4 expressing cells, ligand binding flow cytometry | inhibition, % (about 7 µM as worked out from the volumes in the protocol) | actives 0.2% (n = 330,000) | P13612; in the data active = inhibition above about 50%
Target sequence (P13612 whole entry, looked up): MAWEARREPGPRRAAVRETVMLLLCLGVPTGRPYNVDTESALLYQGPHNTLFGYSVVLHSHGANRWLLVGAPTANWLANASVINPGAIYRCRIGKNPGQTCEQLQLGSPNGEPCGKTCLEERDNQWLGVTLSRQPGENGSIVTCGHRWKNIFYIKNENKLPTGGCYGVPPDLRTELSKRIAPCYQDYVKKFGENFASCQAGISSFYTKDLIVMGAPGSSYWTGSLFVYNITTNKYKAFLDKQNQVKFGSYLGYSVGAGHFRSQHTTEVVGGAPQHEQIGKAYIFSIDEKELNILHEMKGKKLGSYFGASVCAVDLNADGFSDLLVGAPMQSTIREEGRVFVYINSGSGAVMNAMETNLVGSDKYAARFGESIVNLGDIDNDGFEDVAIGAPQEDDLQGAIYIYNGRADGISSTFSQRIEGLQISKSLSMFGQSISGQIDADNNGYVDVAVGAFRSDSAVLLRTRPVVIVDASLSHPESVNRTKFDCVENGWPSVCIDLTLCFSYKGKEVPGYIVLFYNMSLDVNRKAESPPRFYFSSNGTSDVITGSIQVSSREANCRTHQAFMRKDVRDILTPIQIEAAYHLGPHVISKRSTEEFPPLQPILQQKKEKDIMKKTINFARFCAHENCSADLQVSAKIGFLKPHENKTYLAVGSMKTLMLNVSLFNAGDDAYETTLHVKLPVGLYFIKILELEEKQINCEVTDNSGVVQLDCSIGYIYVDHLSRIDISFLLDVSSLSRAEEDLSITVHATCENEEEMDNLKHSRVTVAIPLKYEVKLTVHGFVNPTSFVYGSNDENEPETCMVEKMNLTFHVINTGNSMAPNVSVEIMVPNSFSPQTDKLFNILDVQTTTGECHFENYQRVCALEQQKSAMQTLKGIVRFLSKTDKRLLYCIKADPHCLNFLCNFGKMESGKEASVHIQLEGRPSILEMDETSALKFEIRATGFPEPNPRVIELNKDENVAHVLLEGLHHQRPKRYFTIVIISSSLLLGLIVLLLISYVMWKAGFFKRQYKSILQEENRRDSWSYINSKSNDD
NR2E3 ag-1: activates human NR2E3 receptor; CHO-S Gal4-NCOR/VP16-NR2E3 two-hybrid, luciferase; inhibition of corepressor binding, % at 3.98 µM; actives 0.35% (n = 360,000); Q9Y5X4;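 active = inhibition above the mean of all tested compounds plus 3 SD, cut at about 70% in these data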;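 note: 0% = DMSO with NR2E3 transfected cells and 100% = cells lacking NR2E3 construct; higher means lower luciferase signal from less NR2E3 corepressor binding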
NR2E3 ag-2: agonists of human nuclear receptor NR2E3 | actives 0.12% (n = 320,000) | Q9Y5X4 | GST-NR2E3/biotin-RetCOR TR-FRET, 1536-well | AID 2300 | inhibition of corepressor binding, % at 4.78 µM;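 active = percent inhibition above the cutoff of mean plus 3 SD of all tested compounds, set per screening campaign, cut at about 20% in these data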;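 note: 0% = DMSO wells and 100% = biotin wells as full block of FRET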
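System: GST-tagged NR2E3 plus biotinylated RetCOR corepressor; Buffer or medium: pH 7.5 Tris-based buffer; Probe or stimulus: RetCOR corepressor, biotinylated, 7 nM; Doses: compound at 4.8 µM, single dose; Schedule: 5 h incubation at 4 °C; Technique: time-resolved FRET; Evaluation: percent inhibition of TR-FRET ratio; Replication: one well per compound, singlicate testing.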
Rev-erbA mod: Rev-erb alpha (human) modulation | activity, % at 10 µM | actives 0.79% (n = 370,000) | AID 1259318 | P20393 | Rev-erbα–FITC-DNA binding, fluorescence polarization, 90 min;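 active = activity above about 14%, limit read from the data; passing the limit was not always enough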;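 note: 0% = DMSO wells with 35 nM protein and 100% = DMSO wells with 750 nM protein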
NR2E3 ag conf: confirmation of human NR2E3 agonists; shares compounds with NR2E3 ag-1; CHO-S mammalian two-hybrid NR2E3-NCOR, luciferase luminescence; inhibition, % at 3.98 µM; actives 51% (n = 2,300);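 active = average inhibition above a cutoff equal to the mean inhibition of all tested compounds plus one SD, cut at about 70% in these data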;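 note: 0% = DMSO in NR2E3 cells and 100% = DMSO in cells lacking NR2E3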
VP16 counter: GAL4-VP16 reporter inhibition in NR2E3 agonist counterscreen; shares compounds with NR2E3 ag-1; inhibition, % at 3.98 µM; actives 29% (n = 2,300); CHO-S GAL4-VP16 luciferase reporter, luminescence;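 active = mean inhibition above a cutoff equal to the average over all tested compounds plus one standard deviation, cut at about 70% in these data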;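 note: luciferase from a UAS reporter driven by GAL4-VP16 transactivation; 0% = DMSO with VP16-transfected cells and 100% = DMSO with cells lacking VP16; higher means less reporter light so more repression of VP16 activity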
The depositor's hits bear a star; x = no result given.

SMILES	PG9 Ab binder	VLA-4 inh	NR2E3 ag-1	NR2E3 ag-2	Rev-erbA mod	NR2E3 ag conf	VP16 counter
CC(C)Cc1ccc(C(C)C(=O)Nc2ccccc2O)cc1 (centres undefined)	-1	0	83*	2	0	94*	82*
COc1ccccc1Cc1c(-c2ccc(OC)c(OC)c2)nc2c(C)cc(Br)cn12	-2	x	-14	x	6	x	x
CCN(CC)C(=O)CC[C@@H]1CC[C@]2(CCCN(Cc3ccncc3)C2)O1	x	x	x	x	10	x	x
O=C(c1ccccc1C(F)(F)F)N1CCC(Oc2cccnc2)CC1	x	x	x	x	-5	x	x
CC[C@H]1OC(=O)[C@H](C)[C@@H](O[C@H]2C[C@@](C)(OC)[C@@H](O)[C@H](C)O2)[C@H](C)[C@@H](O[C@@H]2O[C@H](C)C[C@H](N(C)C)[C@H]2O)[C@](C)(O)C[C@@H](C)C(=NOCOCCOC)[C@H](C)[C@@H](O)[C@]1(C)O	0	3	-8	2	-2	x	x
Cc1ccc(C(=O)N2CCN(c3ncccn3)CC2)cc1	2	2	-7	x	1	x	x
COc1ccc(CCNc2ncnc3c2oc2ccccc23)cc1OC	3	12	90*	1	x	97*	86*
c1ccc(-c2cc(CSc3nc4ccccc4[nH]3)on2)cc1	0	-5	63	0	-3	83*	51
O=C(Nc1ccccc1)c1ccccc1NS(=O)(=O)c1ccc(Cl)s1	2	-2	102*	1	2	99*	86*
C[C@H]1CCC/C=C/[C@@H]2C[C@H](O)C[C@H]2[C@H](O)[C@H](S(=O)c2ccc(O)cc2)CC(=O)O1 (some centres undefined)	0	x	78*	x	0	91*	47
CCOc1ccc(-c2cc(C(=O)OC)c3n(c2=O)CCC3)cc1	x	x	x	x	5	x	x
O=C1NC(=O)C(c2ccc(F)cc2)N1 (centres undefined)	2	11	107*	4	3	-5	7
Cc1nc2c(-c3ccccc3)cnn2c(N)c1-c1ccccc1	-2	6	74*	x	-5	55	-6
COc1ccc(NS(=O)(=O)c2ccc(-c3cnc(C4CC4)o3)cc2)cc1OC	-2	2	104*	0	6	94*	85*
COc1ccc(-c2c(C#Cc3ccsc3)c3cc(-c4ccc5[nH]ccc5c4)ccc3n2C)cc1	-1	5	7	0	4	x	x
O=C(Cc1cn(Cc2ccccc2)c2ccccc12)Nc1ccc(Oc2cccnc2)cc1	-2	x	x	x	-1	x	x
COc1cccc(NC(=O)CCN2C(=O)c3cccc([N+](=O)[O-])c3C2=O)c1	-1	-1	-8	2	7	x	x
Cc1ccccc1CN1CCCCC(NC(=O)c2cccc(F)c2)C1=O (centres undefined)	x	x	x	x	-1	x	x
CC[C@@]1(O)C(=O)OCc2c1cc1n(c2=O)Cc2c-1nc1cc(F)c(C)c3c1c2[C@@H](N)CC3	x	x	x	x	-3	x	x
Cc1ccc(-n2ncc3c(SCc4cccnc4)ncnc32)c(C)c1	1	x	54	x	1	81*	63
O=C(CCCc1ccccc1)c1ccc2c(c1)OCCO2	0	6	64	2	8	21	12
CCc1c(C)nc(SC/C=C/c2ccccc2)[nH]c1=O	x	3	83*	-1	x	41	43
CC(C)c1ccc(Oc2cccc3c2S(=O)(=O)N([C@H](C)c2ccccc2)C[C@@H](COCc2ccccc2)O3)cc1	-3	x	x	x	8	x	x
CCn1c(=O)cc(SCC(=O)NCc2ccc(C)cc2)c2ccccc21	1	31	-47	-1	0	x	x
CCSc1nnc(NC(=O)C2CCN(C(=O)c3ccc(F)cc3)CC2)s1	1	12	-6	x	-2	x	x
SMILES	PG9 Ab binder	VLA-4 inh	NR2E3 ag-1	NR2E3 ag-2	Rev-erbA mod	NR2E3 ag conf	VP16 counter
CCc1ccccc1Nc1nn2c(=O)c3ccc(C(=O)NCc4ccccn4)cc3nc2s1	2	-15	71*	2	10	76*	34
C[Si](C)(C)O[Si](C)(C)O[Si](C)(C)C	x	x	x	x	-4	x	x
CCc1ccc([C@@H]2CC=C(C(=O)O)[C@H](c3ccc(C(C)(C)C)cc3)N2S(=O)(=O)c2ccc(C)cc2)cc1	-2	-25	93*	x	-17	96*	62
COC(/C(=N/O)c1ccc(Cl)cc1)c1ccccc1 (centres undefined)	1	-4	59	3	5	83*	58
COc1ccc(N2C(=NC(=O)C3CCCCC3)SC3CS(=O)(=O)CC32)cc1OC (centres undefined)	-3	6	-19	0	9	x	x
O=C(c1ccc(O)c(Br)c1)c1cc(Br)ccc1O	-2	x	85*	x	-2	96*	74*
Cc1cccc(C)c1N1C(=O)c2ccccc2NC(=O)C1C(=O)Nc1ccc(N2CCOCC2)cc1 (centres undefined)	0	x	x	x	-1	x	x
CCC(NC(=O)Nc1nnc(C(F)(F)F)s1)(C(F)(F)F)C(F)(F)F	0	6	104*	5	-5	97*	90*
N#C/C(=C\c1ccc(N2CCOCC2)o1)C(=O)NC1CCCCC1	-11	-11	-35	-6	11	x	x
Cc1ccc(NC(=O)Cn2nnc(-c3ccncc3)n2)cc1C	x	x	x	x	1	x	x
O[C@H](COc1cc(F)cc(F)c1)CN1CCC(C(O)(c2ccccc2)c2ccccc2)CC1	x	x	x	x	-1	x	x
Cc1noc(C)c1C(=O)Nc1nc(-c2cc(F)ccc2F)cs1	7	x	-76	x	19	x	x
Cc1ccc(-n2c(-c3ccc(Br)cc3)c[n+]3c2CCc2ccc4cccnc4c2-3)cc1	-1	19	83*	-6	-4	99*	72*
Cc1ccc(S(=O)(=O)Nc2cccc3cccnc23)cc1	0	7	97*	2	6	46	5
COC(=O)c1sc(NC(=O)c2cc(-c3ccccc3)nc3ccccc23)c(C#N)c1C	0	1	49	-1	3	54	63
Cc1ccc(C)c(S(=O)(=O)N2CCN(C(=O)C3CCN(c4ncnc5sc(C)c(C)c45)CC3)CC2)c1	0	-6	78*	3	-3	67	63
CC(C)Sc1cc(Cl)nc(NC(=O)Nc2ccccc2)n1	0	25	-19	4	-2	x	x
CC(=O)c1cccc(NS(=O)(=O)c2ccc(NC(=O)N3CCCCC3)cc2)c1	1	1	68	-1	-1	29	33
O=C(Nc1ccccc1)c1ccc(N2CCN(c3ccccn3)CC2)c(S(=O)(=O)N2CCOCC2)c1	1	2	5	-2	0	x	x
Cc1cc(C(=O)NNc2ccc(Cl)cc2)no1	-1	7	64	1	3	34	6
CCCC1CCC2(CC1)CCC2OC(=O)Nc1cccc(C(F)(F)F)c1 (centres undefined)	x	x	x	x	3	x	x

Screens (PubChem)
